# Results collected from several papers.
# Lines come from different studies, so protocols differ.
# Observed: metabolic stability
SMILES,system,setting,half-life
C#Cc1ccc2c(c1)C(c1ccccn1)=NCc1c(-c3cnco3)ncn1-2,"human, liver microsomes",,1500 min
O=C(c1cc(-n2sc3ncccc3c2=O)ccc1Cl)N1CCOCC1,"human, liver microsomes",,> 120 min
Cc1cnc(Nc2ccc(C(=O)NC3CCN(C(=O)COCCOCCOCC(=O)N4CCC(NC(=O)c5ccc(Nc6ncc(C)c(Nc7ccc(Cl)c(NS(=O)(=O)C(C)(C)C)c7)n6)cc5F)CC4)CC3)c(F)c2)nc1Nc1ccc(Cl)c(NS(=O)(=O)C(C)(C)C)c1,"human, liver microsomes",,3.6 min
CCCCCn1nc(C(=O)Nc2cccc3ccccc23)c2ccccc21,"male human, liver microsomes","1 µM, pH 7.4",1.7 min
CN1CCCCC1Cn1cc(C(=O)c2cc([N+](=O)[O-])ccc2I)c2ccccc21 (racemic),"human, liver microsomes",,5.9 min
NCCc1c[nH]c2ccc(O)cc12,"human, hepatocytes",5 µM,33 min
Cc1nc2c(=O)n(C)c(=O)nc-2n(C)n1,"human, liver microsomes",,> 186 min
C=C1NC(=O)[C@H](C)N(O)C(=O)[C@H]([C@@H](O)C(N)=O)N(C)C(=O)[C@H](C)OC(=O)[C@@H]2C[C@H](C)CN2C1=O,"human, liver microsomes",,> 120 min
O=c1c2ccccc2sn1Cc1ccc(Cl)cc1,"human, liver microsomes",,300 min
CCCCCCCCCCCCCCCCCCCCOP(=O)(O)CO[C@H](C)Cn1cnc2c(N)ncnc21.N,"human, liver microsomes","3 µM, 30 min, pH 7.4",49 min
N=c1c2c(-c3ccccc3)c(-c3ccccc3)n(Cc3ccccc3)c2ncn1[C@H]1CC[C@H](O)CC1,"human, liver S9",1 µM,> 120 min
CN(C)CCc1c[nH]c2ccccc12,"human, hepatocytes",0.6 µM,98.9 min
C[C@]12CC[C@H]3[C@@H](CCC4=CC(=O)CC[C@@]43C)[C@@H]1CC[C@@H]2O,"human, liver microsomes",1 µM,14.9 min
CC(C)NCC(O)COc1cccc2ccccc12 (stereo not shown),"human, liver microsomes",2 µM,> 40 min
CCCCCn1cc(C(=O)Nc2cccc3ccccc23)c2ccccc21,"male human, liver microsomes","1 µM, pH 7.4",2.3 min
Cc1cc(C)nc(Nc2ncc(C(=O)NCCc3c(C)[nH]c4ccccc34)cn2)c1,"human, liver microsomes",1 µM,28 min
